Measured values reported in ChEMBL document CHEMBL5252538, “β-Lactam analogues of combretastatin A-4 prevent metabolic inactivation by glucuronidation in chemoresistant HT-29 colon cancer cells” (Eur J Med Chem, 2017).
Activity calls are given as the source filed them. The calls are words filed in the database; no cut-off is given here.

Tests used:
HL-60 = assay: Antiproliferative activity against […] human HL-60 cells assessed as inhibition of cell growth incubated for 72 hrs by alamar blue assay; format: functional, cell-based; settings: HL-60, 72 h
Outline: (§1)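 Cells seeded 24 h before treatment (HL-60 4 × 10⁴, MCF-7 5 × 10³ per well), then given medium, vehicle (1% ethanol v/v) or serial dilutions (eight concentrations) for 72 h. Alamar Blue (10% v/v) added for 3–5 h at 37 °C in the dark, fluorescence read at ex 530/em 590 nm. Viability expressed relative to vehicle (100%), IC50 from dose–response curves; three experiments in triplicate.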

HT-29 [1] = assay: Antiproliferative activity against combretastatin A-4 resistant human HT-29 cells assessed as inhibition of cell growth incubated for 72 hrs by SRB assay; format: functional, cell-based; settings: HT-29, 72 h
Outline: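 HT-29 (DMEM Glutamax, 10% FBS) seeded at 1 × 10⁴ cells/well, treated after 24 h with vehicle (1% ethanol v/v) or serial dilutions (eight concentrations) for 72 h; viability measured by sulforhodamine B protocol. Percent viability relative to vehicle control, IC50 from dose–response curves; mean of three experiments in triplicate.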

MCF7 = assay: Antiproliferative activity against […] human MCF7 cells assessed as inhibition of cell growth incubated for 72 hrs by alamar blue assay; format: functional, cell-based; settings: MCF7, 72 h; outline: as §1
HT-29 [2] = assay: Induction of cell cycle arrest in human HT-29 cells assessed as accumulation of cells at G2/M phase at 1 uM incubated for 24 hrs by RAase A/PI staining based flow cytometry analysis (reference value: 16%); format: functional
HT-29 [3] = assay: Induction of cell cycle arrest in human HT-29 cells assessed as accumulation of cells at G2/M phase at 1 uM incubated for 24 hrs in presence of 2,3-bis(amino((2-aminophenyl)thio)methylene)succinonitrile by RAase A/PI staining based flow cytometry analysis (reference value: 16%); format: functional
Tubulin (Homo sapiens) = Tubulin (Homo sapiens) (UniProt P68371+Q9H4B7+P0DPH7+P68366+Q13509+Q71U36+P04350+Q3ZCM7+P07437+P68363+Q9BQE3+Q6PEY2+Q13885+Q9BVA1+Q9BUF5); assay: Induction of microtubule disruption in human HT-29 cells assessed as effect on microtubule organization at 1 uM incubated for 16 hrs by immunofluorescence based confocal microscopic analysis; format: cell-based
Tubulin (Bos taurus) = Tubulin (Bos taurus) (UniProt Q6B856+Q862L2+Q862F3); assay: Inhibition of bovine tubulin polymerisation assessed as fold reduction in Vmax at 10 uM measured every 30 secs for 30 mins by spectrophotometric method relative to control; format: protein assay
[4] = biological target: Tubulin beta (Homo sapiens) (UniProt P68371+Q9H4B7+Q13509+P04350+Q3ZCM7+P07437+Q13885+Q9BVA1+Q9BUF5+A6NNZ2); assay: Binding affinity to colchicine binding site of beta-tubulin in human MCF7 cells assessed as inhibition of beta-tubulin-EBI adduct formation at 10 uM pretreated for 2 hrs followed by EBI addition and measured after 1.5 hrs by Western blot analysis; format: cell-based; settings: time 3.5 hrs
Outline: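 Cells seeded at 5 × 10⁴/well, grown overnight, treated with vehicle (0.1% ethanol v/v) or compound (10 µM) for 2 h, then EBI (100 µM) added for 1.5 h. Cells washed with ice-cold PBS, lysed in Laemmli buffer, run on SDS-PAGE, blotted and probed for β-tubulin to detect the faster-migrating β-tubulin–EBI adduct; GAPDH reprobe for loading; three independent experiments.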

HT-29 [5] = assay: Induction of cell cycle arrest in human HT-29 cells assessed as accumulation of cells at G0/G1 phase at 1 uM incubated for 24 hrs by RAase A/PI staining based flow cytometry analysis (reference value: 57%); format: functional
HT-29 [6] = assay: Induction of cell cycle arrest in human HT-29 cells assessed as accumulation of cells at G0/G1 phase at 1 uM incubated for 24 hrs in presence of 2,3-bis(amino((2aminophenyl)thio)methylene)succinonitrile by RAase A/PI staining based flow cytometry analysis (reference value: 57%); format: functional
[7] = test system: Panel NCI-60 (60 carcinoma cell lines); assay: Antiproliferative activity against human panel NCI-60 (60 carcinoma cell lines) assessed as inhibition of cell growth at 10 uM incubated for 72 hrs by SRB assay; format: functional, cell-based

Structure (SMILES)	IC50 (HL-60) [nM]	IC50 (HT-29 [1]) [nM]	IC50 (MCF7) [nM]	other results
CCOc1ccc(C2C(Oc3ccccc3)C(=O)N2c2cc(OC)c(OC)c(OC)c2)cc1 (racemic)	494	388	69	
C=CC1C(=O)N(c2cc(OC)c(OC)c(OC)c2)C1c1ccc(OC)cc1 (racemic)	33	10	17	
COc1cc(N2C(=O)C(Cl)(Cl)C2c2ccc(SC)cc2)cc(OC)c1OC (racemic)	223	306	291	
COc1ccc(C2N(c3cc(OC)c(OC)c(OC)c3)C(=O)C2(Cl)Cl)cc1 (racemic)	144	271	133	
COc1ccc(/C=C\c2cc(OC)c(OC)c(OC)c2)cc1O [COMBRETASTATIN A4]	1.9	4160	3.5	Activity (HT-29 [2]): 15%; Activity (HT-29 [3]): 50%; Activity (Tubulin (Homo sapiens)): inactive; fold change (FC) (Tubulin (Bos taurus)): 2; inhibition [4]: Active; Activity (HT-29 [5]): 52%; Activity (HT-29 [6]): 14%
CCSc1ccc(C2CC(=O)N2c2cc(OC)c(OC)c(OC)c2)cc1 (racemic)	204	311	141	
C=CC1C(=O)N(c2cc(OC)c(OC)c(OC)c2)C1c1ccc(OCC)cc1 (racemic)	35	97	14	
COc1ccc([C@@H]2[C@@H](Oc3ccccc3)C(=O)N2c2cc(OC)c(OC)c(OC)c2)cc1O (relative stereo)	7	692	23	
COc1cc(N2C(=O)C(Cl)C2c2ccc(SC)cc2)cc(OC)c1OC (racemic)	522	137	73	fold change (FC) (Tubulin (Bos taurus)): 2; inhibition [7]: Active
COc1ccc(C2CC(=O)N2c2cc(OC)c(OC)c(OC)c2)cc1O (racemic)	8	521	6	
C=CC1C(=O)N(c2cc(OC)c(OC)c(OC)c2)C1c1ccc(SCC)cc1 (racemic)	320	257	181	
COc1ccc(C2C(Cl)C(=O)N2c2cc(OC)c(OC)c(OC)c2)cc1 (racemic)	161	135	56	
C=CC1C(=O)N(c2cc(OC)c(OC)c(OC)c2)C1c1ccc(SC)cc1 (racemic)	61	113	51	fold change (FC) (Tubulin (Bos taurus)): 3.4
CCOc1ccc(C2CC(=O)N2c2cc(OC)c(OC)c(OC)c2)cc1 (racemic)	88	65	64	
CCSc1ccc(C2C(Cl)C(=O)N2c2cc(OC)c(OC)c(OC)c2)cc1 (racemic)	385	238	251	
COc1ccc(C2CC(=O)N2c2cc(OC)c(OC)c(OC)c2)cc1 (racemic)	76	65		

Further lines, with some results ahead:

IC50 (HL-60) [nM]	IC50 (HT-29 [1]) [nM]	IC50 (MCF7) [nM]	Structure (SMILES)	other results
> 50000	> 50000	> 50000	COc1cc(N2C(=O)C(c3ccccc3)C2c2ccc(O)cc2)cc(OC)c1OC (mixture of isomers)	
803	1560	606	CCSc1ccc(C2C(C3CC3)C(=O)N2c2cc(OC)c(OC)c(OC)c2)cc1 (racemic)	
209	203	87	CCOc1ccc(C2C(Cl)C(=O)N2c2cc(OC)c(OC)c(OC)c2)cc1 (racemic)	
16	12	6	CCSc1ccc(C2C(O)C(=O)N2c2cc(OC)c(OC)c(OC)c2)cc1 (racemic)	
182	325	270	CCOc1ccc(C2N(c3cc(OC)c(OC)c(OC)c3)C(=O)C2(Cl)Cl)cc1 (racemic)	
69	108	67	COc1cc(N2C(=O)CC2c2ccc(SC)cc2)cc(OC)c1OC (racemic)	
19	52	23	COc1ccc(C2C(Oc3ccccc3)C(=O)N2c2cc(OC)c(OC)c(OC)c2)cc1 (racemic)	
508	632	210	CCSc1ccc(C2C(Oc3ccccc3)C(=O)N2c2cc(OC)c(OC)c(OC)c2)cc1 (mixture of isomers)	
388	336	152	COc1cc(N2C(=O)C(Oc3ccccc3)C2c2ccc(SC)cc2)cc(OC)c1OC (mixture of isomers)	
481	554	660	CCSc1ccc(C2N(c3cc(OC)c(OC)c(OC)c3)C(=O)C2(Cl)Cl)cc1 (racemic)	
430	3140	380	CCSc1ccc(C2C(c3ccccc3)C(=O)N2c2cc(OC)c(OC)c(OC)c2)cc1 (racemic)	
11	15	7	CCOc1ccc(C2C(O)C(=O)N2c2cc(OC)c(OC)c(OC)c2)cc1 (mixture of isomers)	
13	12	4	COc1ccc(C2C(O)C(=O)N2c2cc(OC)c(OC)c(OC)c2)cc1 (racemic)	
5	463	3	COc1ccc(C2C(O)C(=O)N2c2cc(OC)c(OC)c(OC)c2)cc1O (racemic)	
279	204	131	COc1cc(N2C(=O)C(C3CC3)C2c2ccc(SC)cc2)cc(OC)c1OC (racemic)	
74	75	50	CCOc1ccc(C2C(c3ccccc3)C(=O)N2c2cc(OC)c(OC)c(OC)c2)cc1 (racemic)	
